Assay results gathered from unrelated publications.
Protocols differ between the studies behind these lines.
CDK16: Cyclin-dependent kinase 16 (CDK16, Homo sapiens, UniProt Q00536)
CDK16 with cyclin Y: Cyclin-dependent kinase 16, with cyclin Y (CDK16, Homo sapiens, UniProt Q00536)

N#Cc1ccc(NC(=O)Nc2ccccc2)cc1  remaining binding (CDK16; cell-free assay; competition with immobilised ligand; 25 µM): 68%
Cc1cc(O)c(-c2ccc([C@@H](C)CN(C)C)cc2)c2c1[nH]c(=O)c1sccc12  inhibition (CDK16; enzyme activity; inhibitor; 0.1 µM): -12.9%
Cc1ccc(NC(=O)c2ccnc(C(F)(F)F)c2)cc1-c1cc(OCCO)nc(N2CCOCC2)c1  remaining binding (CDK16; binding; 1 µM): 100%
C=CC(=O)N1CCC[C@@H](n2nc(-c3ccc(Oc4ccccc4)cc3)c3c(N)ncnc32)C1  inhibition (CDK16; enzyme activity; inhibitor; 1 µM): 10%
COc1ccc2[nH]c3c4[nH]c5ccc(OC)cc5c4c4c(c3c2c1)C(=O)NC4=O  remaining binding (CDK16; binding; 1 µM): 99%
CCCCC(=O)Nc1ccc(-c2ccc3ncn(CCC)c(=O)c3c2)cn1  remaining binding (CDK16; binding; competition with immobilised ligand; 0.5 µM): 90%
CC(C)S(=O)(=O)c1ccc2nccc(Nc3ccc4sc(C5CCCC5)nc4c3)c2c1  activity vs control (CDK16 with cyclin Y; enzyme activity; inhibitor; 1 µM): 106%
CO[C@@H]1[C@H](N(C)C(=O)c2ccccc2)C[C@H]2O[C@]1(C)n1c3ccccc3c3c4c(c5c6ccccc6n2c5c31)C(=O)NC4  inhibition (CDK16; enzyme activity; inhibitor; 1 µM): 5%
COc1ccc2oc(-c3ccc4nc(N)oc4c3)c/c(=N\c3ccccc3NC(=O)CCN)c2c1  remaining binding (CDK16 with cyclin Y; binding; 1 µM): 107%
